Test results: ChEMBL document CHEMBL3217692, “Synthesis and cytotoxicity evaluation of novel pyrido[3,4-d]pyrimidine derivatives as potential anticancer agents” (2012)

Assays:
Assay type in all cases: functional
SNB-19 = test: Cytotoxicity against human SNB19 cells assessed as cell growth at 10 uM after 48 hrs by sulforhodamine B assay relative to control; conditions: SNB-19, 48 h, read-out: Activity
Method in brief: (§1)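 Adherent cells were grown in RPMI 1640 with 5% FBS and 2 mM L-glutamine, seeded at 5000–40 000 cells/well by doubling time, and held 24 h at 37 °C, 5% CO2 before drug. Time-zero plates were TCA-fixed. Compound in DMSO, single dose 10 μM, 48 h. Cells were fixed with cold TCA (final 10%, 60 min, 4 °C) and stained with 0.4% SRB. Bound dye was dissolved in 10 mM Tris base and read at 515 nm. Percent growth was derived from time-zero, control and treated absorbances.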

[1] = Cytotoxicity against human NCI-ADR-RES cells assessed as cell growth at 10 uM after 48 hrs by sulforhodamine B assay relative to control; conditions: read-out: Activity; method in brief: as §1
SK-MEL-2 = test: Cytotoxicity against human SK-MEL-2 cells assessed as cell growth at 10 uM after 48 hrs by sulforhodamine B assay relative to control; conditions: SK-MEL-2, 48 h, read-out: Activity; method in brief: as §1
SF-295 = test: Cytotoxicity against human SF295 cells assessed as cell growth at 10 uM after 48 hrs by sulforhodamine B assay relative to control; conditions: SF-295, 48 h, read-out: Activity; method in brief: as §1
Malme-3M = test: Cytotoxicity against human MALME-3M cells assessed as cell growth at 10 uM after 48 hrs by sulforhodamine B assay relative to control; conditions: read-out: Activity; method in brief: as §1
LOX IMVI = test: Cytotoxicity against human LOXIMVI cells assessed as cell growth at 10 uM after 48 hrs by sulforhodamine B assay relative to control; conditions: read-out: Activity; method in brief: as §1
[2] = Cytotoxicity against human Hs 578T cells assessed as cell growth at 10 uM after 48 hrs by sulforhodamine B assay relative to control; conditions: read-out: Activity; method in brief: as §1
SF-268 = test: Cytotoxicity against human SF268 cells assessed as cell growth at 10 uM after 48 hrs by sulforhodamine B assay relative to control; conditions: SF-268, 48 h, read-out: Activity; method in brief: as §1
[3] = Cytotoxicity against human EKVX cells assessed as cell growth at 10 uM after 48 hrs by sulforhodamine B assay relative to control; conditions: read-out: Activity; method in brief: as §1
MOLT-4 = test: Cytotoxicity against human MOLT4 cells assessed as cell growth at 10 uM after 48 hrs by sulforhodamine B assay relative to control; conditions: MOLT-4, 48 h, read-out: Activity
Method in brief: (§2)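 Suspension lines were cultured in RPMI 1640 with 5% FBS and 2 mM L-glutamine, plated at 5000–40 000 cells/well and preincubated 24 h (37 °C, 5% CO2). Compound in DMSO was given at a single 10 μM dose for 48 h. Settled cells were fixed with 80% TCA (final 16%), then stained with SRB and read at 515 nm. Growth percentage was taken relative to time-zero and untreated control absorbances.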

[4] = Cytotoxicity against human UO31 cells assessed as cell growth at 10 uM after 48 hrs by sulforhodamine B assay relative to control; conditions: UO-31, 48 h, read-out: Activity
Method in brief: (§3)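 NCI-60 single-dose screen. Cells were grown in RPMI 1640 with 5% FBS and 2 mM L-glutamine, seeded at 5000–40 000 cells/well according to doubling time, and pre-incubated 24 h at 37 °C, 5% CO2. Time-zero plates were TCA-fixed at dosing. Compound in DMSO was given at 10 μM for 48 h. Cells were then fixed in cold TCA, stained with 0.4% SRB, solubilised in 10 mM Tris base and read at 515 nm. Growth % was calculated from time-zero, control and treated absorbances.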

[5] = Cytotoxicity against human OVCAR3 cells assessed as cell growth at 10 uM after 48 hrs by sulforhodamine B assay relative to control; conditions: OVCAR-3, 48 h, read-out: Activity; method in brief: as §1
NCI-H226 = test: Cytotoxicity against human NCI-H226 cells assessed as cell growth at 10 uM after 48 hrs by sulforhodamine B assay relative to control; conditions: NCI-H226, 48 h, read-out: Activity; method in brief: as §1
M14 = test: Cytotoxicity against human M14 cells assessed as cell growth at 10 uM after 48 hrs by sulforhodamine B assay relative to control; conditions: M14, 48 h, read-out: Activity; method in brief: as §1
[6] = Cytotoxicity against human UACC62 cells assessed as cell growth at 10 uM after 48 hrs by sulforhodamine B assay relative to control; conditions: UACC-62, 48 h, read-out: Activity; method in brief: as §3
RXF 393 = test: Cytotoxicity against human RXF393 cells assessed as cell growth at 10 uM after 48 hrs by sulforhodamine B assay relative to control; conditions: RXF 393, 48 h, read-out: Activity; method in brief: as §1
[7] = Cytotoxicity against human OVCAR5 cells assessed as cell growth at 10 uM after 48 hrs by sulforhodamine B assay relative to control; conditions: OVCAR-5, 48 h, read-out: Activity; method in brief: as §1
SF-539 = test: Cytotoxicity against human SF539 cells assessed as cell growth at 10 uM after 48 hrs by sulforhodamine B assay relative to control; conditions: SF-539, 48 h, read-out: Activity; method in brief: as §1
HL-60(TB) = test: Cytotoxicity against human HL-60(TB) cells assessed as cell growth at 10 uM after 48 hrs by sulforhodamine B assay relative to control; conditions: HL-60, 48 h, read-out: Activity
Method in brief: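 Suspension line grown in RPMI 1640 with 5% FBS and 2 mM L-glutamine, plated at 5000–40 000 cells/well and preincubated 24 h at 37 °C, 5% CO2. Time-zero plates fixed at dosing. Single 10 μM dose in DMSO for 48 h. Settled cells fixed with TCA (final 16%), then stained with 0.4% SRB, solubilised in 10 mM Tris and read at 515 nm. Growth percentage calculated against time-zero and untreated control.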

[8] = Cytotoxicity against human OVCAR4 cells assessed as cell growth at 10 uM after 48 hrs by sulforhodamine B assay relative to control; conditions: OVCAR-4, 48 h, read-out: Activity; method in brief: as §1
K562 = test: Cytotoxicity against human K562 cells assessed as cell growth at 10 uM after 48 hrs by sulforhodamine B assay relative to control; conditions: K562, 48 h, read-out: Activity; method in brief: as §2
COLO 205 = test: Cytotoxicity against human COLO205 cells assessed as cell growth at 10 uM after 48 hrs by sulforhodamine B assay relative to control; conditions: COLO 205, 48 h, read-out: Activity; method in brief: as §1
NCI-H522 = test: Cytotoxicity against human NCI-H522 cells assessed as cell growth at 10 uM after 48 hrs by sulforhodamine B assay relative to control; conditions: NCI-H522, 48 h, read-out: Activity; method in brief: as §1
IGROV-1 = test: Cytotoxicity against human IGROV1 cells assessed as cell growth at 10 uM after 48 hrs by sulforhodamine B assay relative to control; conditions: IGROV-1, 48 h, read-out: Activity; method in brief: as §1
SR = test: Cytotoxicity against human SR cells assessed as cell growth at 10 uM after 48 hrs by sulforhodamine B assay relative to control; conditions: read-out: Activity; method in brief: as §2
U-251 = test: Cytotoxicity against human U251 cells assessed as cell growth at 10 uM after 48 hrs by sulforhodamine B assay relative to control; conditions: U-251, 48 h, read-out: Activity; method in brief: as §3

SMILES: COc1nccc2c(-c3cccc(F)c3)nc(N)nc12
- growth at 10 µM (SNB-19): 107%
- growth at 10 µM [1]: 110%
- growth at 10 µM (SK-MEL-2): 89.5%
- growth at 10 µM (SF-295): 97.5%
- growth at 10 µM (Malme-3M): 115%
- growth at 10 µM (LOX IMVI): 101%
- growth at 10 µM [2]: 103%
- growth at 10 µM (SF-268): 108%
- growth at 10 µM [3]: 104%
- growth at 10 µM (MOLT-4): 77.8%
- growth at 10 µM [4]: 109%
- growth at 10 µM [5]: 107%
- growth at 10 µM (NCI-H226): 98.2%
- growth at 10 µM (M14): 118%
- growth at 10 µM [6]: 101%
- growth at 10 µM (RXF 393): 101%
- growth at 10 µM [7]: 96%
- growth at 10 µM (SF-539): 97.2%
- growth at 10 µM (HL-60(TB)): 92.5%
- growth at 10 µM [8]: 97.6%
- growth at 10 µM (K562): 95.2%
- growth at 10 µM (COLO 205): 109%
- growth at 10 µM (NCI-H522): 78.6%
- growth at 10 µM (IGROV-1): 117%
- growth at 10 µM (SR): 111%
- growth at 10 µM (U-251): 94.9%
